Experimental data: ChEMBL document CHEMBL1275442, “Pharmacokinetics and tissue distribution of anidulafungin in rats” (Antimicrob Agents Chemother, 2008)

Assays:
Blood [1] = assay: Drug level in Long Evans rat blood assessed as radioactivity per gram of tissue at 5 mg/kg, iv administered as single bolus dose measured 0.5 hrs postdose by autoradiography; assay type: ADME, organism-based; parameters: dose 5 mg/kg, route intravenous; conditions: in vivo
Method in brief: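 Male pigmented Long Evans rats, 7.5 weeks, 202–217 g, given one IV dose of [¹⁴C]anidulafungin, 5 mg/kg. Euthanised under isoflurane with cardiac exsanguination, one rat per time. Sagittal whole-body sections quantified by phosphorimaging, corrected for section thickness. Concentrations in μg eq/g interpolated from least-squares standard curves.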

Blood [2] = assay: Half life in F344 rat blood assessed as total compound-derived radioactivity at 5 mg/kg, iv administered as single bolus dose […]; assay type: ADME, organism-based; parameters: dose 5 mg/kg, route intravenous; conditions: in vivo
Method in brief: (§1)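 Male F344 rats, 10 to 11 weeks old and 223.6 to 243.8 g, got one iv dose of [14C]anidulafungin at 5 mg/kg over about 5 min. Blood, CSF, kidney, liver, lung, quadriceps, spleen and skin were sampled predose and at 0.083 to 72 h, 3 rats per time. Total radioactivity (parent plus metabolites) was measured by liquid scintillation counting. Parameters were noncompartmental, from a composite mean profile.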

Muscle tissue [3] = assay: Half life in F344 rat muscle assessed as total compound-derived radioactivity at 5 mg/kg, iv administered as single bolus dose […]; assay type: ADME, organism-based; parameters: dose 5 mg/kg, route intravenous; conditions: in vivo; method in brief: as §1
Kidney = assay: Half life in F344 rat kidney assessed as total compound-derived radioactivity at 5 mg/kg, iv administered as single bolus dose […]; assay type: ADME, organism-based; parameters: dose 5 mg/kg, route intravenous; conditions: in vivo; method in brief: as §1
Lung [4] = assay: AUC (0 to infinity) in F344 rat lung assessed as total compound-derived radioactivity per gram of tissue at 5 mg/kg, iv administered as single bolus dose […]; assay type: ADME, organism-based; parameters: dose 5 mg/kg, route intravenous, time infinity; conditions: in vivo
Method in brief: (§2)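 Same F344 study: single 5 mg/kg IV [¹⁴C]anidulafungin given over about 5 min. Total drug-derived radioactivity (parent plus metabolites) counted by liquid scintillation, in […]. Noncompartmental analysis of the composite mean profile.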

Muscle tissue [5] = assay: AUC (0 to 24 hrs) in F344 rat muscle assessed as total compound-derived radioactivity per gram of tissue at 5 mg/kg, iv administered as single bolus dose […]; assay type: ADME, organism-based; parameters: time < 24 hr, dose 5 mg/kg, route intravenous; conditions: in vivo; method in brief: as §2
Cerebrospinal fluid [6] = assay: Tmax in F344 rat cerebrospinal fluid assessed as total compound-derived radioactivity at 5 mg/kg, iv administered as single bolus dose […]; assay type: ADME, organism-based; parameters: dose 5 mg/kg, route intravenous; conditions: in vivo; method in brief: as §1
Blood [7] = assay: Tmax in F344 rat blood assessed as total compound-derived radioactivity at 5 mg/kg, iv administered as single bolus dose […]; assay type: ADME, organism-based; parameters: dose 5 mg/kg, route intravenous; conditions: in vivo; method in brief: as §1
Zone of skin = assay: Tmax in F344 rat skin assessed as total compound-derived radioactivity at 5 mg/kg, iv administered as single bolus dose […]; assay type: ADME, organism-based; parameters: dose 5 mg/kg, route intravenous; conditions: in vivo; method in brief: as §1
Spleen [8] = assay: Tmax in F344 rat spleen assessed as total compound-derived radioactivity at 5 mg/kg, iv administered as single bolus dose […]; assay type: ADME, organism-based; parameters: dose 5 mg/kg, route intravenous; conditions: in vivo; method in brief: as §1
Liver [9] = assay: Tmax in F344 rat liver assessed as total compound-derived radioactivity at 5 mg/kg, iv administered as single bolus dose […]; assay type: ADME, organism-based; parameters: dose 5 mg/kg, route intravenous; conditions: in vivo; method in brief: as §1
Lung [10] = assay: AUC (0 to infinity) in F344 rat lung at 5 mg/kg, iv administered as single bolus dose; assay type: ADME, organism-based; parameters: time infinity, dose 5 mg/kg, route intravenous; conditions: in vivo
Method in brief: (§3)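 Male F344 rats, 10–11 weeks, 223.6–243.8 g, given one IV dose of [¹⁴C]anidulafungin, 5 mg/kg, over about 5 min. Tissues and blood sampled at 0.083–72 h (n = 3 rats per time). Parent drug measured by HPLC; LLOQ/ULOQ were 20/5,120 ng/ml for plasma and 220/56,320 ng/g for tissue. Noncompartmental parameters taken from the composite mean profile.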

[11] = Tmax in F344 rat muscle at 5 mg/kg, iv administered as single bolus dose by HPLC method; assay type: ADME, organism-based, Muscle tissue; parameters: dose 5 mg/kg, route intravenous
Method in brief: (§4)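 F344 males, 10 to 11 weeks old and 223.6 to 243.8 g, got a single 5 mg/kg iv dose of [14C]anidulafungin over about 5 min. Plasma and tissues were collected predose and at 0.083 to 72 h, n = 3 per time point. Parent drug was quantified by HPLC-UV, with LLOQ/ULOQ of 20/5,120 ng/ml in plasma and 220/56,320 ng/g in tissue. Noncompartmental parameters came from a composite mean concentration-time profile.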

[12] = Tmax in F344 rat lung at 5 mg/kg, iv administered as single bolus dose by HPLC method; assay type: ADME, organism-based; parameters: dose 5 mg/kg, route intravenous; method in brief: as §4
[13] = Cmax in F344 rat skin at 5 mg/kg, iv administered as single bolus dose after 30 min by HPLC method; assay type: ADME, organism-based, Zone of skin; parameters: dose 5 mg/kg, route intravenous; method in brief: as §3
[14] = Cmax in F344 rat kidney at 5 mg/kg, iv administered as single bolus dose after 30 min by HPLC method; assay type: ADME, organism-based; parameters: dose 5 mg/kg, route intravenous; method in brief: as §3
Muscle tissue [15] = assay: AUC (0 to infinity) in F344 rat muscle at 5 mg/kg, iv administered as single bolus dose; assay type: ADME, organism-based; parameters: dose 5 mg/kg, route intravenous, time infinity; conditions: in vivo; method in brief: as §3
Muscle tissue [16] = assay: Drug level in Long Evans rat muscle assessed as radioactivity per gram of tissue at 5 mg/kg, iv administered as single bolus dose measured 6 hrs postdose by autoradiography; assay type: ADME, organism-based; parameters: dose 5 mg/kg, route intravenous; conditions: in vivo
Method in brief: (§5)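 Male pigmented Long Evans (HsdBlu:LE) rats, 7.5 weeks old and 202 to 217 g, got a single iv dose of [14C]anidulafungin at 5 mg/kg. One rat per time point (0.5, 6, 12, 24, 72, 168 h) was euthanised by isoflurane and cardiac-puncture exsanguination. Sagittal whole-body sections were quantified by phosphorimaging. Samples were thickness-corrected, and concentrations (μg eq/g) were interpolated from least-squares standard curves.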

Spleen [17] = assay: Drug level in Long Evans rat spleen assessed as radioactivity per gram of tissue at 5 mg/kg, iv administered as single bolus dose measured 12 hrs postdose by autoradiography; assay type: ADME, organism-based; parameters: dose 5 mg/kg, route intravenous; conditions: in vivo; method in brief: as §5
Cerebrospinal fluid [18] = assay: Drug level in Long Evans rat cerebrospinal fluid assessed as radioactivity per gram of tissue at 5 mg/kg, iv administered as single bolus dose measured 12 hrs postdose by autoradiography; assay type: ADME, organism-based; parameters: dose 5 mg/kg, route intravenous; conditions: in vivo
Method in brief: (§6)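 Male pigmented Long Evans (HsdBlu:LE) rats, 7.5 weeks old, 202 to 217 g, single iv [¹⁴C]anidulafungin; one rat per sampling time. Euthanized by isoflurane and cardiac-puncture exsanguination. Sagittal whole-body sections quantified by phosphorimaging autoradiography, single samples corrected for section thickness across multiple sections per tissue. Concentrations (μg eq/g drug-derived radioactivity) interpolated from least-squares standard curves per scan.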

Lung [19] = assay: Drug level in Long Evans rat lung assessed as radioactivity per gram of tissue at 5 mg/kg, iv administered as single bolus dose measured 24 hrs postdose by autoradiography; assay type: ADME, organism-based; parameters: dose 5 mg/kg, route intravenous; conditions: in vivo; method in brief: as §6
Liver [20] = assay: Drug level in Long Evans rat liver assessed as high disposition of radioactivity per gram of tissue at 5 mg/kg, iv administered as single bolus dose measured 72 hrs postdose by autoradiography; assay type: ADME, organism-based; parameters: dose 5 mg/kg, route intravenous; conditions: in vivo; method in brief: as §6
[21] = Drug level in Long Evans rat eye assessed as radioactivity per gram of tissue at 5 mg/kg, iv administered as single bolus dose measured 12 hrs postdose by autoradiography; assay type: ADME, organism-based; parameters: dose 5 mg/kg, route intravenous; conditions: in vivo; method in brief: as §6
Liver [22] = assay: Drug level in Long Evans rat liver assessed as low disposition of radioactivity per gram of tissue at 5 mg/kg, iv administered as single bolus dose measured 72 hrs postdose by autoradiography; assay type: ADME, organism-based; parameters: dose 5 mg/kg, route intravenous; conditions: in vivo; method in brief: as §6
Liver [23] = assay: Drug level in Long Evans rat liver assessed as high disposition of radioactivity per gram of tissue at 5 mg/kg, iv administered as single bolus dose measured 168 hrs postdose by autoradiography; assay type: ADME, organism-based; parameters: dose 5 mg/kg, route intravenous; conditions: in vivo; method in brief: as §6
Rattus norvegicus = assay: Volume of distribution in F344 rat assessed as total compound-derived radioactivity at 5 mg/kg, iv administered as single bolus dose; assay type: ADME, organism-based; parameters: dose 5 mg/kg, route intravenous; conditions: in vivo; method in brief: as §1

## CCCCCOc1ccc(-c2ccc(-c3ccc([14C](=O)N[C@H]4C[C@@H](O)[C@@H](O)NC(=O)[C@@H]5[C@@H](O)[C@@H](C)CN5C(=O)[C@H]([C@@H](C)O)NC(=O)[C@H]([C@H](O)[C@@H](O)c5ccc(O)cc5)NC(=O)[C@@H]5C[C@@H](O)CN5C(=O)[C@H]([C@@H](C)O)NC4=O)cc3)cc2)cc1 [14C-ANIDULAFUNGIN]
Blood [1]
  Drug uptake: 6.85 ugequiv
Blood [2]
  t1/2: 1710 min
Muscle tissue [3]
  t1/2: 37.5 h
Kidney
  t1/2: 48.5 h
Lung [4]
  AUC: 1341.95 ugequiv.hr/g
Muscle tissue [5]
  AUC: 102.96 ugequiv.hr/g
Cerebrospinal fluid [6]
  Tmax: 4.98 min
Blood [7]
  Tmax: 4.98 min
Zone of skin
  Tmax: 60 min
Spleen [8]
  Tmax: 30 min
Liver [9]
  Tmax: 480 min
Lung [10]
  AUC: 638.21 µg·h/g
[11]
  Tmax: 30 min
[12]
  Tmax: 4.98 min
[13]
  Cmax: 4020 ng/g
[14]
  Cmax: 16100 ng/g
Muscle tissue [15]
  AUC: 57.35 µg·h/g
Muscle tissue [16]
  Drug uptake: 2.53 ugequiv
Spleen [17]
  Drug uptake: 11.48 ugequiv
Cerebrospinal fluid [18]
  Drug uptake: 3.82 ugequiv
Lung [19]
  Drug uptake: 8.05 ugequiv
Liver [20]
  Drug uptake: 16.9 ugequiv
[21]
  Drug uptake: 1.36 ugequiv
Liver [22]
  Drug uptake: 7.22 ugequiv
Liver [23]
  Drug uptake: 4.27 ugequiv
Rattus norvegicus
  Vd: 0.2 L/kg
